The source made the active and inactive calls.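 How the source made its calls: active means fold change inhibition above 1.5; inactive means the rest.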
These compounds were tested on GAL4DBD-VP16 transactivation domain fusion (Human herpesvirus 1 VP16) (assay: GAL4-VP16 transactivation inhibitors, late-stage follow-up, counter-screen for RORA inverse agonist project, cell-based, luminescence, HEK293T, powder samples (AID 463148)). Conditions: HEK293T GAL4-VP16 UAS-luciferase, 18-24 h, at 10 µM, stronger effect = higher value.
Summary of the method: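 Assay system: transfected HEK293T GAL4-VP16 UAS-luciferase reporter cells; doses: single nominal compound concentration of 10 µM; incubation: 20 h compound exposure after transfection; measured by: luminescence of luciferase reporter; read-out basis: fold change relative to DMSO wells; controls: DMSO vehicle-treated cells as reference; repeats: six replicates per compound, averaged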
For `O=C(Nc1ccc(C(O)(C(F)(F)F)C(F)(F)F)cc1)c1ccc(F)cc1Cl`, the fold change inhibition was 1.01 (inactive).
With `O=C(Nc1ccc(C(O)(C(F)(F)F)C(F)(F)F)cc1)c1ccc(F)cc1F` the fold change inhibition was 1.68.
For `O=C(Nc1ccc(C(O)(C(F)(F)F)C(F)(F)F)cc1)c1ccccc1C(F)(F)F`, the fold change inhibition was 0.941 (inactive).
`O=C(Nc1ccc(C(O)(C(F)(F)F)C(F)(F)F)cc1)c1ccc(Cl)cc1` was tested, and the fold change inhibition was 1.27 (inactive).
For `O=C(Nc1ccc(C(O)(C(F)(F)F)C(F)(F)F)cc1)c1c(F)cccc1F`, the fold change inhibition was 1.05 (inactive).
`O=S(=O)(Nc1ccc(C(O)(C(F)(F)F)C(F)(F)F)cc1)c1cccs1` was tested, and the fold change inhibition was 0.97 (inactive).
